The values that follow come from ChEMBL document CHEMBL4130356, “Design, synthesis and 2D QSAR study of novel pyridine and quinolone hydrazone derivatives as potential antimicrobial and antitubercular agents” (Eur J Med Chem, 2017).

Values after ≈ are worked out from the molar mass of the structure shown. Active and inactive are the calls of the source.

The test system of series [1] is Aspergillus fumigatus. In words: Antimicrobial activity against Aspergillus fumigatus RCMB 02568 after 48 hrs by serial dilution method. Particulars: RCMB 02568, 48 h. The format is functional. The essentials: (§1)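 Serial twofold dilution in microtiter plates starting from a 100 mmol stock in DMSO; final concentrations 125 down to 0.12 […]. Incubated at 28°C and read on a microplate reader after 48 h. Amphotericin B was the reference. Run in triplicate, with the average taken. MIC was the lowest concentration inhibiting growth.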

In series [2] the test system is Aspergillus fumigatus. The experiment in a line: Antimicrobial activity against Aspergillus fumigatus RCMB 02568 assessed as diameter of zone inhibition at 100 ug/ml after 48 hrs by agar well diffusion assay. Particulars: RCMB 02568, 48 h, read-out: DIZ. The format is functional. The method, boiled down: (§2)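 Agar well diffusion on malt agar plates seeded with the fungus, using 1 cm wells. Plates were held at 4°C for 1 h for diffusion, then incubated at 28°C. Inhibition zone diameters were measured at 48 h. Amphotericin B was the positive control. Run in triplicate, with the mean zone reported.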
On the technique in general: In agar diffusion tests the substance spreads into inoculated agar from a disc or well.

Series [3] has as its system Candida albicans. In words: Antimicrobial activity against Candida albicans RCMB 05036 assessed as diameter of zone inhibition at 100 ug/ml after 48 hrs by agar well diffusion assay. Particulars: RCMB 05036, 48 h, read-out: DIZ. The format is functional. The method, boiled down: as §2
Series [4] relates to Streptococcus pneumoniae. In words: Antimicrobial activity against Streptococcus pneumoniae RCMB 010010 assessed as diameter of zone inhibition at 100 ug/ml after 24 hrs by agar well diffusion assay. The series is classed as functional. Particulars: RCMB 010010, 24 h, read-out: DIZ. The essentials: (§3)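 Agar well diffusion on nutrient agar plates seeded with the bacterium, using 1 cm wells. Plates were held at 4°C for 1 h for diffusion, then incubated at 37°C. Inhibition zone diameters were measured at 24 h. Ciprofloxacin was the positive control. Run in triplicate, with the mean zone reported.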

In series [5] the test system is Staphylococcus aureus. The experiment in a line: Antimicrobial activity against Staphylococcus aureus RCMB 010028 assessed as diameter of zone inhibition at 100 ug/ml after 24 hrs by agar well diffusion assay. The format is functional. Particulars: RCMB 010028, 24 h, read-out: DIZ. The method, boiled down: as §3
Series [6] has as its system Escherichia coli. The experiment in a line: Antimicrobial activity against Escherichia coli RCMB 010052 assessed as diameter of zone inhibition at 100 ug/ml after 24 hrs by agar well diffusion assay. The series is classed as functional. Particulars: RCMB 010052, 24 h, read-out: DIZ. The method, boiled down: as §3
The subject of series [7] is Candida albicans. The experiment in a line: Antimicrobial activity against Candida albicans RCMB 05036 after 48 hrs by serial dilution method. The series is classed as functional. Particulars: RCMB 05036, 48 h. The essentials:
as §1

For series [8], the system named is Streptococcus pneumoniae. In words: Antimicrobial activity against Streptococcus pneumoniae RCMB 010010 after 24 hrs by serial dilution method. The series is classed as functional. Particulars: RCMB 010010, 24 h. The essentials: (§4)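 Serial twofold dilution in microtiter plates starting from a 100 mmol stock in DMSO; final concentrations 125 down to 0.12 […]. Incubated at 37°C and read on a microplate reader after 24 h. Ciprofloxacin was the reference. Run in triplicate, with the average taken. MIC was the lowest concentration inhibiting growth.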

For series [9], the system named is Staphylococcus aureus. The experiment in a line: Antimicrobial activity against Staphylococcus aureus RCMB 010028 after 24 hrs by serial dilution method. The format is functional. Particulars: RCMB 010028, 24 h. The essentials:
as §4

In series [10] the test system is Escherichia coli. The experiment in a line: Antimicrobial activity against Escherichia coli RCMB 010052 after 24 hrs by serial dilution method. Particulars: RCMB 010052, 24 h. The series is classed as functional. The method, boiled down:
as §4

Series [11] concerns Mycobacterium tuberculosis. In words: Antimycobacterial activity against Mycobacterium tuberculosis RCMB 010126 clinical isolate after 7 days by MABA. The series is classed as functional. To be noted: Mycobacterium tuberculosis, RCMB 010126, 168 h. The method, boiled down: (§5)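 Inoculum from fresh LJ culture resuspended in 7H9-S broth with casitone, glycerol and OADC, adjusted to McFarland No. 1 and diluted 1:20. Serial two-fold compound dilutions in 7H9-S; isoniazid reference. Incubated 7 days at 37°C in air, then Alamar blue added and incubated overnight. Percent inhibition = 1 − (test well/growth-control mean) × 100; MIC = lowest concentration preventing blue-to-pink change.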

The test system of series [12] is Mycobacterium tuberculosis. In words: Antimycobacterial activity against Mycobacterium tuberculosis RCMB 010126 clinical isolate assessed as inhibition zone after 7 days by MABA. The format is functional. The essentials: as §5
(Resazurin is reduced to fluorescent resorufin, in cell work by metabolically active cells.)

Series [13] relates to Escherichia coli. The experiment in a line: Potency index, ratio of ciprofloxacin MIC to test compound MIC for Escherichia coli RCMB 010052. The format is functional.
Series [14] relates to Pseudomonas aeruginosa. Particulars: RCMB 010043, 100 ug/ml.
Series [15] deals with Pseudomonas aeruginosa. To be noted: RCMB 010043.
The subject of another series is WI-38. The experiment in a line: Cytotoxicity against human WI38 cells assessed as reduction in cell viability after 24 hrs by crystal violet staining-based colorimetric method. Particulars: WI-38, 24 h. The method, boiled down:
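WI-38 cells were grown in DMEM with 10% FBS at 37°C and 5% CO2, then seeded at 1×10^4 cells/well. Serial twofold dilutions were added, three wells per concentration. Viability was read by crystal violet stain, solubilised in 30% acetic acid, at 490 nm. Run in triplicate. IC50 was estimated from dose-response plots.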

A short description of series [16]: Selectivity index, ratio of IC50 for human WI38 cells to MIC for Mycobacterium tuberculosis RCMB 010126 clinical isolate. The format is toxicity. Particulars: read-out: Selectivity Index. The essentials: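 WI-38 human lung fibroblasts grown in DMEM with 10% FBS at 37°C and 5% CO2, seeded at 1×10^4 cells/well, and exposed to serial two-fold dilutions in triplicate. Viability read by crystal violet stain at 490 nm. IC50 taken from dose-response plots. Ratio uses this IC50 against the MABA MIC for M. tuberculosis.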

As usually defined, the MIC is the smallest concentration in the dilution series that meets the test's criterion for growth inhibition. In the case of `Cc1nc(-c2cccc(Cl)c2)ccc1C(=O)N/N=C/c1ccc(Cl)cc1`, the MIC amounted to 1.95 µg/mL (≈ 5.07 µM) in the series on Aspergillus fumigatus [1]; 3.9 µg/mL (≈ 10.1 µM) against Candida albicans [7]; 1.95 µg/mL (≈ 5.07 µM) in the series with Streptococcus pneumoniae [8]; 1.95 µg/mL (≈ 5.07 µM) in the series with Staphylococcus aureus [9]; 0.49 µg/mL (≈ 1.28 µM) against Escherichia coli [10]; 6.24 µg/mL (≈ 16.2 µM) in series [11]. Also, the zone of inhibition at 100 µg/mL in the series on Aspergillus fumigatus [2] is 20.3 mm; with Candida albicans [3] it was 17.9 mm; with Streptococcus pneumoniae [4] it was 21.3 mm; in the series on Staphylococcus aureus [5], 19.6 mm; with Escherichia coli [6] it was 23.7 mm. Also, the “inhibition zone (IZ)” value in [12] was 43.25 mm. Besides, in the series with Escherichia coli [13], the Ratio is reported as 2. For the same compound, in the series on Pseudomonas aeruginosa [14], the DIZ entry was “inactive”. Also, in the series with Pseudomonas aeruginosa [15], the MIC entry is “inactive”.

What is called IC50 is the concentration that inhibits the measured activity by half. Regarding `COc1ccc(OC)c(/C=N/NC(=O)c2ccc(-c3cccc(Cl)c3)nc2C)c1`, the minimum inhibitory concentration (MIC) in the series on Aspergillus fumigatus [1] came to 0.98 µg/mL (≈ 2.39 µM); in the series with Candida albicans [7] it was 1.95 µg/mL (≈ 4.76 µM); with Streptococcus pneumoniae [8], 0.98 µg/mL (≈ 2.39 µM); in the series on Staphylococcus aureus [9], 1.95 µg/mL (≈ 4.76 µM); in the series with Escherichia coli [10], 0.98 µg/mL (≈ 2.39 µM); in series [11], 0.39 µg/mL (≈ 0.952 µM). The zone of inhibition at 100 µg/mL was determined as 22.6 mm with Aspergillus fumigatus [2]; 21.2 mm in the series on Candida albicans [3]; 22.5 mm with Streptococcus pneumoniae [4]; 21.3 mm in the series with Staphylococcus aureus [5]; 22.3 mm in the series with Escherichia coli [6]. Also, the “inhibition zone (IZ)” value in series [12] was found to be 82.35 mm. Moreover, in the series with WI-38, the half-inhibitory concentration (IC50) was found to be 188 µg/mL (≈ 459 µM). For the same compound, in series [16], the selectivity ratio came out at 482. Also, in the series on Pseudomonas aeruginosa [14], the DIZ entry was “inactive”. Also, in the series with Pseudomonas aeruginosa [15], the MIC entry was “inactive”.

In the case of `COc1ccc(/C=N/NC(=O)c2ccc(-c3ccc(Cl)cc3)nc2C)cc1`, the minimal inhibitory concentration (MIC) stood at 1.95 µg/mL (≈ 5.13 µM) in the series on Aspergillus fumigatus [1]; 3.9 µg/mL (≈ 10.3 µM) against Candida albicans [7]; 1.95 µg/mL (≈ 5.13 µM) in the series on Streptococcus pneumoniae [8]; 3.9 µg/mL (≈ 10.3 µM) in the series with Staphylococcus aureus [9]; 1.95 µg/mL (≈ 5.13 µM) in the series on Escherichia coli [10]; 0.78 µg/mL (≈ 2.05 µM) in series [11]. Besides, the zone of inhibition at 100 µg/mL with Aspergillus fumigatus [2] was found to be 20.9 mm; in the series on Candida albicans [3] it was 19.2 mm; in the series on Streptococcus pneumoniae [4], 21.3 mm; in the series on Staphylococcus aureus [5] it was 20.1 mm; in the series with Escherichia coli [6], 20.9 mm. In [12], the “inhibition zone (IZ)” value came to 70.34 mm. Also, the concentration for half-maximal inhibition (IC50) in the series on WI-38 came out at 500 µg/mL (≈ 1320 µM). In addition, the selectivity ratio in series [16] stood at 641. For the same compound, the DIZ result with Pseudomonas aeruginosa [14] was “inactive”. Further, the MIC entry with Pseudomonas aeruginosa [15] is “inactive”.

For `COc1cccc(/C=N/NC(=O)c2ccc(-c3ccc(Cl)cc3)nc2C)c1O`, the MIC against Aspergillus fumigatus [1] stood at 1.95 µg/mL (≈ 4.93 µM); in the series on Candida albicans [7] it was 3.9 µg/mL (≈ 9.85 µM); against Streptococcus pneumoniae [8], 0.98 µg/mL (≈ 2.48 µM); against Staphylococcus aureus [9], 1.95 µg/mL (≈ 4.93 µM); in the series on Escherichia coli [10], 1.95 µg/mL (≈ 4.93 µM); in [11], 0.39 µg/mL (≈ 0.985 µM). The zone of inhibition at 100 µg/mL in the series with Aspergillus fumigatus [2] was determined as 21.3 mm; in the series with Candida albicans [3], 20.3 mm; with Streptococcus pneumoniae [4], 22.3 mm; in the series on Staphylococcus aureus [5] it was 20.5 mm; in the series with Escherichia coli [6] it was 21.5 mm. Also, in [12], the “inhibition zone (IZ)” value came out at 80.63 mm. For the same compound, the IC50 with WI-38 was determined as 500 µg/mL (≈ 1260 µM). The selectivity ratio in [16] was determined as 1280. Moreover, the DIZ entry with Pseudomonas aeruginosa [14] was “inactive”. In addition, the MIC result in the series on Pseudomonas aeruginosa [15] is “inactive”.
